As a reminder, the IC50 is the concentration that gives 50% inhibition. The term inhibition in vivo denotes the change of the read-out against control, counted positive when it falls. Low readings indicate a weak effect, high ones a strong effect.

This note sets out measurements from ChEMBL document CHEMBL1143679, “Anti-inflammatory thiazine alkaloids isolated from the New Zealand ascidian Aplidium sp.: inhibitors of the neutrophil respiratory burst in a model of gouty arthritis” (J Nat Prod, 2007).

Calls of active or inactive are those of the source.

Assay [1] relates to Neutrophil. Put plainly: Inhibition of PMA-stimulated superoxide production in human neutrophils. Format: functional, cell-based. The procedure, abridged: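 Neutrophils in HBSS, 1 × 10⁶ cells/well, preincubated 30 min with graded compound concentrations (HBSS, 1% v/v DMSO). WST-1 added (final 0.35 mM), then PMA (final 0.295 µM). Dye reduction read in real time at 450 nm for 20 min at 37 °C. Rate compared with buffer-treated cells; AI50 is the concentration giving 50% inhibition.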

Assay [2] has as its system HL-60. Put plainly: Antiproliferative activity against human HL60 cells after 48 hrs by MTT assay. As to conditions: HL-60, 48 h. Background: Tetrazolium assays rely on reduction of a dye to a coloured formazan, in cell work by metabolically active cells.
Assay [3] can be described thus: Inhibition of superoxide production by xanthine/xanthine oxidase method. Type of assay: functional. The procedure, abridged:
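Cell-free enzyme assay. Graded compound dilutions were prepared in 0.1 M Tris pH 7.4, 0.2 mM EDTA, 1% v/v DMSO. Final WST-1 0.35 mM, xanthine 2.38 mM and xanthine oxidase 15 mU/mL. Absorbance at 450 nm was read in real time for 20 min at 37 °C. The rate was compared with buffer controls, and the 50% inhibitory concentration was reported.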

In assay [4] the test system is Mus musculus. Put plainly: Inhibition of superoxide production in peritoneal neutrophils of C57BL/6 gouty mouse at 25.6 umol/kg, po after 4 hrs relative to monosodium urate. Type of assay: functional. As to conditions: C57BL/6, po. The gist of the method: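 Male C57BL/6 mice, 8–12 weeks, received MSU crystals (3 mg in 500 µL PBS pH 7.4) ip, with oral gavage of compound (25.6 µmol/kg) at the same time. PBS-gavaged controls; colchicine given sc at 5 µmol/kg. After 4 h, peritoneal lavage with heparinized PBS. Cells adjusted to 1 × 10⁶ neutrophils/mL; PMA-triggered WST-1 reduction measured per million neutrophils, relative to MSU-only mice.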

Assay [5] relates to Mus musculus. The assay can be described thus: Inhibition of urate-induced neutrophil recruitment into peritoneal cavity in mouse at 25 umol/kg. Type of assay: functional. The procedure, abridged: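 In the ip MSU (3 mg) mouse model with oral gavage dosing, peritoneal lavage was taken at 4 h. Total cells were counted. A cytocentrifuged aliquot was stained with Diff-Quick, and the neutrophil percentage was scored microscopically by standard histological criteria.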

For the molecule `COC(=O)c1ccc2cccc(O)c2n1`, the figures for the IC50 in assay [1] and in assay [2] were 277 µM and 96.9 µM, respectively.
Regarding `COC(=O)c1ccc2c(n1)C(=O)C=CC2=O`, the figures for the IC50 in assay [1] and in assay [2] were 1.75 µM and 4.11 µM, respectively.
Take `O=C(O)c1ccc2c(n1)C(=O)C1=C(C2=O)S(=O)(=O)CCN1` [ACIDIATHIAZONE A]: in assay [3], half-maximal inhibition (IC50) required 55.9 µM. This molecule displayed an inhibition in vivo at 25.6 µmol/kg in assay [4] of 23%. Besides, in assay [5], the outcome was inactive.
For `Oc1ncnc2[nH]ncc12` [ALLOPURINOL], the IC50 in assay [3] turned out to be 42.2 µM.
As to `COC(=O)c1ccc2c(n1)C(=O)C1=C(C2=O)S(=O)(=O)CCN1` [ASCIDIATHIAZONE A METHYL ESTER], it took 18.2 µM to reach half-maximal inhibition in assay [3] (IC50). This molecule also had an inhibition in vivo at 25.6 µmol/kg in assay [4] of 84%. Moreover, in assay [5], the inhibition in vivo at 25 µmol/kg amounted to 60%.
Consider `O=C(O)c1ccc2c(n1)C(=O)C1=C(NC=CS1(=O)=O)C2=O` [ASCIDIATHIAZONE B], for which the half-inhibitory concentration (IC50) in assay [1] turned out to be 0.44 µM; in assay [3], 17.9 µM; in assay [2], 16.7 µM. In assay [4], this molecule registered an inhibition in vivo at 25.6 µmol/kg of 59%. Besides, the result in assay [5] was inactive.
The molecule `CN(Cc1cnc2nc(N)nc(N)c2n1)c1ccc(C(=O)N[C@@H](CCC(=O)O)C(=O)O)cc1` [METHOTREXATE] returned an IC50 in assay [2] of 0.00692 µM.
